The list is not random: actives were taken first. Their share in the collection is about 1.3%.
RAD52 inh: inhibitors of human RAD52 DNA annealing; 0.46% of 360,000 active; P43351; inhibition, % at 18.7 µM; recombinant RAD52 DNA annealing, FRET fluorescence; AID 651710;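 active means every replicate showing at least 50% inhibition; inconclusive means mean inhibition at least 50% but not in every replicate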
Target sequence (P43351 whole entry, looked up): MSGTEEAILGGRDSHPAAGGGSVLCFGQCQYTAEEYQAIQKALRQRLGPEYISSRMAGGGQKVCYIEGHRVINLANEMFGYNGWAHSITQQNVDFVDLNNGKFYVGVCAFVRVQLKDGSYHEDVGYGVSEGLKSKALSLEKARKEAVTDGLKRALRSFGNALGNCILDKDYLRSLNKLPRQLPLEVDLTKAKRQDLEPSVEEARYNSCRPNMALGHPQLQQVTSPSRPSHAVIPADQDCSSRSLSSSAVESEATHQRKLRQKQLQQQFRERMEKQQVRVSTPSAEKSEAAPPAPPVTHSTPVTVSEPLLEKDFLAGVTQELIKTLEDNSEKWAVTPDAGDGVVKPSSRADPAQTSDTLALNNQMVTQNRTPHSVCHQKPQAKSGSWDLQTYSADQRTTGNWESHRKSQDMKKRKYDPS
AF4-AF9 inh: inhibitors of human MLL-AF4/AF9 interaction; AID 651704; 0.47% of 350,000 active; AlphaScreen, biotin-AF4 peptide binding to FLAG-AF9; inhibition, % at 10 µM; P42568;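 active means every replicate reaching a set inhibition limit, whatever the replicate mean, cut at about 25% in these data; inconclusive means mean inhibition reaches that limit but some replicates miss it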;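 further: 0% = plate neutral control median and 100% = total signal loss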
RAD54 branch: inhibitors of human RAD54 branch migration. RAD54 Holliday junction branch migration, FAM/BHQ fluorescence. 0.14% of 360,000 active. inhibition, % at 10.4 µM;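 active means mean normalized replicate activity at least 40 and at least half of replicates scoring 40 or more; inconclusive means only one of the two criteria met; inactive means mean below 40 and under half of replicates reaching 40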;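 further: 0% = median of neutral control wells and 100% = median of positive control wells; inhibitors cause a drop in the FAM fluorescence signal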
INS-1E GSIS act: primary screen for activators of insulin secretion dependent on glucose, INS-1E cells, GLuc reporter luminescence; 0.61% of 370,000 active; INS-1E GLuc reporter insulin secretion, 2-3 h; AID 743287; activation, % at 16.6 µM;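 active means lowest replicate activation of at least 40%, so every replicate reaches that level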;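 further: 0% = median of neutral control wells and 100% = median of IBMX positive control wells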
S100A4 MyoIIA: S100A4-myosin IIA interaction inhibition; P26447; S100A4/TAMRA-MyoIIA peptide fluorescence polarization; inhibition, % at 10.7 µM; 0.14% of 360,000 active; AID 652163;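 active means mean inhibition of at least 70% across replicates, with every replicate also reaching that level; inconclusive means mean inhibition reaches 70% but some replicates fall short; inactive means mean inhibition below 70%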
Target sequence (P26447 whole entry, looked up): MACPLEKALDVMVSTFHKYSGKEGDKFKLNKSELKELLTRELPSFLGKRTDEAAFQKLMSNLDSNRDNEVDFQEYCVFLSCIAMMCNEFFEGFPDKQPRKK
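Test system – S100A4 monomer (human) · Compound – single-point compound testing · Schedule – 5 min incubation before reading · Probe or stimulus – TAMRA-labelled myosin IIA heavy-chain peptide probe, 5 nM · Benchmarks – neutral control DMSO, positive control TFP · Medium – Calcium-containing HEPES buffer, pH 7.2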
AlphaScreen intf: interferes with the AlphaScreen assay signal; shares compounds with AF4-AF9 inh; 45% of 530 active; AlphaScreen interference counter-screen, signal luminescence; AC50, µM (highest dose often 12 µM), for inactives: at the top dose activity change, negative = inhibition; cut-off not given, nearly all actives have AC50 up to about 14 µM
Numbers without * were called inactive; ? = inconclusive; nt = no result shown; + = active, no number; ! = not confirmed by another sample.

SMILES	RAD52 inh	AF4-AF9 inh	RAD54 branch	INS-1E GSIS act	S100A4 MyoIIA	AlphaScreen intf
COc1ccc(NC(=O)N(C)C[C@H]2OCCCC[C@H](C)Oc3ccc(NC(=O)NC4CCCCC4)cc3C(=O)N([C@H](C)CO)C[C@@H]2C)cc1	-13.0	1.8	-1.3	5.7	-1.3	nt
CO[C@@H](CN(C)S(=O)(=O)c1ccc(C)cc1)[C@@H](C)CN([C@H](C)CO)S(=O)(=O)c1cccc(Cl)c1	-1.0	2.4	-0.8	-24.6	0.9	nt
Oc1cccc(C(Nc2nccs2)c2ccc3cccnc3c2O)c1 (centres undefined)	-9.0	48.6*	nt	-1.3	0.4	3.33µM*
COc1ccc(C)cc1Nc1nc(N)c2ccccc2n1	40.6	-0.4	29.9	45.8	30.3	nt
C[C@@H]1CCCCO[C@H](CN(C)C(=O)NC2CCCCC2)[C@@H](C)CN([C@H](C)CO)C(=O)c2cc(NS(=O)(=O)c3cn(C)cn3)ccc2O1	nt	nt	nt	12.1	nt	nt
Cc1cc2c(OCC(O)CNC3CCCCC3)cccc2[nH]1 (centres undefined)	19.9	29.1*	nt	13.4	-3.9	-15.3%
CCN(CC)CCC(c1ccc(N(C)C)cc1)c1c(OC)cc(OC)c2c(-c3ccccc3)cc(=O)oc12 (centres undefined)	37.6	51.0*	13.5	nt	8.8	4.82µM*
CN(C)c1ccc(N=C/C=C2/N(C)c3ccccc3C2(C)C)cc1	-114.6	47.5*	-7.0	-4.7	-43.7	11µM*
CC(C)NC(=O)Nc1ccc2c(c1)CC(=O)N([C@@H](C)CO)C[C@H](C)[C@@H](CN(C)S(=O)(=O)c1cn(C)cn1)O2	16.1	-2.6	4.4	32.9	-0.5	nt
COc1ccccc1C(CCNCc1ccc(N(C)C)cc1)c1ccc(OC(C)C)cc1 (centres undefined)	-17.3	73.7*	-15.0	-33.9	-6.8	2.89µM*
CC(C(=O)Nc1ccc(S(=O)(=O)N2CCCC2)cc1)N(C)CC(=O)Nc1cccc(F)c1 (centres undefined)	-5.5	1.2	-3.8	-13.0	0.0	nt
CC(=O)N(C)C[C@@H]1Oc2ncc(C#Cc3cccc(F)c3)cc2C(=O)N([C@@H](C)CO)C[C@H]1C	4.4	2.7	-8.3	10.2	14.2	nt
O=C(N/N=C/c1cc(Cl)cc([N+](=O)[O-])c1O)c1cccc(S(=O)(=O)N2CCOCC2)c1	-11.9	35.9*	2.5	17.9	-4.4	11.9µM*
Cc1ccn2c(Nc3ccc4c(c3)OCO4)c(-c3ccccn3)nc2c1	-95.5	32.0*	-3.3	nt	46.0	9.29µM*
C[C@H]1CCCCO[C@H](CN(C)Cc2ccc(Cl)c(Cl)c2)[C@@H](C)CN([C@@H](C)CO)C(=O)c2cc(N(C)C)ccc2O1	-52.1	62.7*	-1.1	nt	10.2	12.8µM*
Oc1cc(NCCN2CCOCC2)cc2cccnc12	47.9	27.0*	-11.7	-8.8	11.0	12.1µM*
CCN1/C(=C/C(C)=C/c2sc3ccccc3[n+]2CC)Sc2ccccc21	-295.3	65.6*	71.7*	-25.6	+	6.33µM*
Cc1cc(C)cc(N=Cc2ccc([N+](=O)[O-])s2)c1	nt	nt	nt	-19.1	nt	nt
COc1ccccc1N1CCN(/N=C/c2cccc(Cl)c2)CC1	1.0	26.7*	-0.5	-9.6	-0.3	-26.1%
C[C@H](CO)N1C[C@H](C)[C@@H](CN(C)Cc2ccc(Cl)c(Cl)c2)Oc2ccc(N(C)C)cc2C1=O	-7.9	20.0	-5.9	-32.3	-5.2	nt
CCC(=O)Nc1ccc2c(c1)OC[C@H](C)N(Cc1cncnc1)C[C@H](C)[C@H](OC)CN(C)C2=O	nt	0.0	8.0	12.1	nt	nt
C/C(=N\NC(=O)c1ccccc1)c1cccc(Br)c1	0.9	2.5	nt	3.7	4.2	nt
O=C(c1cc2ccccc2cc1O)N1CCN(c2ccccn2)CC1	-0.6	1.9	0.1	5.7	-4.5	nt
COc1ccc(N2CCN(c3cc(C)nc4ccc(OC)cc34)CC2)cc1	-2.2	33.7*	19.7	3.4	-0.8	-38.4%
C[C@@H]1CN([C@H](C)CO)C(=O)Cc2cc(N(C)C)ccc2O[C@@H]1CN(C)Cc1ccc(Cl)c(Cl)c1	2.7	31.2*	2.7	16.5	-7.2	-26.6%
SMILES	RAD52 inh	AF4-AF9 inh	RAD54 branch	INS-1E GSIS act	S100A4 MyoIIA	AlphaScreen intf
CCN(CC)c1ccc(N=C2C(=O)Nc3ccccc32)cc1	-16.5	57.3*	5.9	-20.0	-15.9	12µM*
C#CCOCCOCCOCCNc1nc(N2CCN(C(=O)[C@H](CCCCN)n3cc(CCCC)nn3)CC2)nc(N2CCN(C(=O)[C@H](CCCCN)n3cc(CCCC)nn3)CC2)n1	-39.0	26.3*	10.0	5.0	-3.9	-11.6%
C#CCOCCOCCOCCNc1nc(N2CCN(C(=O)Cn3cc(CCO)nn3)CC2)nc(N2CCN(C(=O)[C@H]([C@@H](C)CC)n3cc(CCCCN)nn3)CC2)n1	-3.0	-3.6	8.4	1.3	1.0	nt
CCOc1ccc(/C=N/Nc2cc(N3CCOCC3)ncn2)c(O)c1	4.0	32.2*	4.0	nt	-5.6	14.1µM*
O=[N+]([O-])c1ccc(N=Nc2c(Cl)cc(O)cc2Cl)cc1	4.9	51.6*	-10.3	-32.0	2.4	14.1µM*
COc1ccccc1N1CCN(/N=C/C=C\c2ccccc2[N+](=O)[O-])CC1	-27.1	51.0*	nt	-12.5	0.1	-18.5%
CC(C)(c1ccccc1)c1ccc(OCC(O)CNC2CCN(Cc3ccccc3)CC2)cc1 (centres undefined)	40.9	30.7*	11.1	665.6*	10.2	-29.2%
Cc1ccccc1-c1ccc2c(c1)O[C@@H](CN(C)C(=O)C1CC1)[C@@H](C)CN([C@@H](C)CO)S2(=O)=O	11.2	-2.2	-2.9	-19.1	10.7	nt
CN(C)c1ccnc2c[cH-]cc12.[Fe].c1ccc(-[c-]2[c-](-c3ccccc3)[c-](-c3ccccc3)[c-](-c3ccccc3)[c-]2-c2ccccc2)cc1 (centres undefined)	-19.7	28.7*!	-0.4	nt	0.5	-13.3%
O=C(NCCc1ccncc1)[C@@H]1N[C@@H]2c3ccc(/C=C/c4ccccc4)c(=O)n3C[C@@H]2[C@H]1CO	-27.9	-1.4	1.6	1.1	0.6	nt
CCN(CC)c1ccc(CNc2nc3ccccc3n2CCN2CCCCC2)cc1	-68.8	43.6*	nt	-25.1	-7.6	-27.9%
COCC(=O)N1C[C@H](C)[C@@H](OC)CN(C)C(=O)c2ccc(NS(C)(=O)=O)cc2OC[C@H]1C	-6.7	-3.0	-0.5	16.0	-15.4	nt
C[C@@H]1CCCCO[C@H](CN(C)C(=O)CCCN(C)C)[C@@H](C)CN([C@H](C)CO)C(=O)c2cc(NS(=O)(=O)c3ccc(Cl)cc3)ccc2O1	6.8	-1.7	6.9	-10.3	3.3	nt
CCC1CCCCN1C(=S)NN=C(C)c1ccccn1 (centres undefined)	-86.1	37.4*	nt	8.4	-5.2	7.38µM*
Cc1ccc(S(=O)(=O)N(C)C[C@@H]2Oc3ncc(C#CC4(O)CCCC4)cc3C(=O)N([C@@H](C)CO)C[C@H]2C)cc1	0.3	3.4	-4.8	-21.3	-1.2	nt
COc1cccc(OC)c1C(=O)OCC(=O)NCCCc1ccccc1	-0.3	-2.6	-6.0	-5.2	-2.2	nt
CN(C)C(=O)[C@@H]1[C@@H](CO)[C@@H]2Cn3c(ccc(C4=CCCCC4)c3=O)[C@H]1N2CC1CC1	4.6	0.9	-3.4	-1.7	-0.2	nt
CCCCC(=O)Nc1cc(N(C)C)nc2ccccc12	nt	nt	4.3	nt	nt	nt
O=C1c2ccccc2NC(c2cccc([N+](=O)[O-])c2)N1O (centres undefined)	-20.3	27.9*	1.6	0.1	0.2	10.9µM*
COc1ccc(-c2oc3ccccc3c(=O)c2OC(C)=O)cc1	-35.6	55.5*	3.2	-7.9	2.8	7.29µM*

Assay outcomes from PubChem.
